Measurements: ChEMBL document CHEMBL1821706, “Unprecedented citrinin trimer tricitinol B functions as a novel topoisomerase IIα inhibitor” (J Med Chem, 2011)
Active and inactive are the calls of the source. No cut-off for these calls is given here.

Key:
HCT-116 [1] = assay: Induction of apoptosis in human HCT116 cells assessed as activation of caspase 8 at 2.5 to 10 uM after 24 hrs by Western blotting; assay type: functional, cell-based
Method in brief: (§1)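 Cells (2×10^5/mL) were exposed to 2.5–10 μM for 24 h, then whole-cell lysates were made. Pro-/cleaved caspase-3, caspase-8, pro-/cleaved caspase-9, PARP (116 kDa full length, 85 kDa fragment) and Bid were probed by Western blot with ECL detection.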

[2] = target: DNA topoisomerase 2-alpha (Homo sapiens) (UniProt P11388); assay: Inhibition of human topoisomerase 2alpha-mediated decatenation of kDNA after 30 mins by agarose gel electrophoresis in presence of ATP
Method in brief: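 Decatenation of 0.25 μg kDNA by 0.75 unit topo IIα at 37 °C for 30 min. Stopped with SDS. Run on 1% agarose in TAE at 4 V/cm for 2 h and stained with ethidium bromide.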

MCF7 [3] = assay: Cytotoxicity against adriyamycin-resistant human MCF7 cells over expressing P-glycoprotein after 72 hrs by SRB assay; assay type: functional, cell-based; details: MCF7, 72 h
Method in brief: (§2)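 Adherent human tumour lines were seeded and exposed in triplicate to graded compound concentrations at 37 °C for 72 h. Growth was read by sulforhodamine B staining. IC50 (50% growth inhibition) was obtained by the Logit method from at least three independent experiments and reported as mean ± SD.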

A-431 = assay: Cytotoxicity against human A431 cells after 72 hrs by SRB assay; assay type: functional, cell-based; details: A-431, 72 h, pooled result: one value given for 15 cell lines, strains, targets or settings; method in brief: as §2
HL-60 [4] = assay: Induction of apoptosis in human HL60 cells assessed as DNA ladder formation at 2.5 to 10 uM after 24 hrs using Annexin-V/PI double-staining by flow cytometric analysis; assay type: functional
Method in brief: (§3)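 HL60 cells were treated with 2.5, 5.0, 7.5 or 10.0 μM for 24 h for DNA ladder analysis, representative of three experiments. Apoptotic fractions were measured after 2.5–10 μM for 24 h, or 10 μM over a time course, by Annexin/PI staining and flow cytometry (early plus late apoptotic cells), as mean ± SD of three experiments.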

HL-60 [5] = assay: Induction of apoptosis in human HL60 cells assessed as PARP cleavage at 10 uM after 24 hrs by Western blotting preincubated for 2 hrs with 20 uM pancaspase inhibitor Z-VAD-FMK; assay type: functional, cell-based
Method in brief: (§4)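 HL60 cells were pretreated with 20 μM Z-IETD-FMK, Z-LEHD-FMK or Z-VAD-FMK, then cultured with 10 μM compound for 24 h. Cleaved PARP and caspases were probed by Western blot. Three independent experiments were run.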

HMEC [6] = assay: Selectivity ratio of IC50 for human HMEC cells to IC50 for BxPC3 cells
HMEC [7] = assay: Selectivity ratio of IC50 for human HMEC cells to IC50 for HL60 cells
HCT-116 [8] = assay: Induction of apoptosis in human HCT116 cells assessed as Bid cleavage at 2.5 to 10 uM after 24 hrs by Western blotting; assay type: functional, cell-based; method in brief: as §1
HCT-116 [9] = assay: Induction of apoptosis in human HCT116 cells assessed as increase in cleaved caspase 3 levels after 24 hrs by Western blotting; assay type: functional, cell-based; method in brief: as §1
HL-60 [10] = assay: Cytotoxicity against human HL60 cells after 72 hrs by MTT assay; assay type: functional, cell-based; details: HL-60, 72 h
Method in brief: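 Cells were treated in triplicate with graded concentrations for 72 h at 37 °C and read by MTT. IC50 is the concentration giving 50% growth inhibition, derived by the Logit method from at least three independent experiments and given as mean ± SD.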

HMEC [11] = assay: Selectivity ratio of IC50 for human HMEC cells to IC50 for MKN45 cells
KB [12] = assay: Cytotoxicity against human KB cells after 72 hrs by SRB assay; assay type: functional, cell-based; method in brief: as §2
MCF7 [13] = assay: Cytotoxicity against human MCF7 cells after 72 hrs by SRB assay; assay type: functional, cell-based; details: MCF7, 72 h; method in brief: as §2
HMEC [14] = assay: Cytotoxicity against human HMEC cells after 72 hrs by MTT assay; assay type: cell-based
HL-60 [15] = assay: Induction of apoptosis in human HL60 cells assessed as activation of caspase 9 at 2.5 to 10 uM after 24 hrs by Western blotting; assay type: functional, cell-based; method in brief: as §1
HL-60 [16] = assay: Induction of apoptosis in human HL60 cells assessed as increase in cleaved PARP levels after 24 hrs by Western blotting; assay type: functional, cell-based; method in brief: as §1
HL-60 [17] = assay: Induction of apoptosis in human HL60 cells assessed as activation of caspase 9 at 10 uM after 24 hrs by Western blotting preincubated for 2 hrs with 20 uM caspase 9 inhibitor Z-LEHD-FMK; assay type: functional, cell-based; method in brief: as §4
[18] = target: DNA topoisomerase 2-alpha (Homo sapiens) (UniProt P11388); assay: Inhibition of human topoisomerase 2alpha-mediated poststrand-passage DNA religation after 6 mins by agarose gel electrophoresis
Method in brief: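 Topo II (6 units) with 0.25 μg supercoiled pBR322 in cleavage buffer with 1 mM APPNHP and 5 mM MgCl2. Cleavage/religation equilibrium set at 37 °C for 6 min. Compound added just before religation, which was started by a rapid shift from 37 to 55 °C for 5 min. SDS stop, then 1% agarose electrophoresis.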

HL-60 [19] = assay: Induction of apoptosis in human HL60 cells assessed as increase in cleaved caspase 3 levels after 24 hrs by Western blotting; assay type: functional, cell-based; method in brief: as §1
HeLa = assay: Selectivity ratio of IC50 for human HMEC cells to IC50 for HeLa cells
HL-60 [20] = assay: Induction of apoptosis in human HL60 cells assessed as DNA ladder formation at 2.5 to 10 uM using Annexin-V/PI double-staining by flow cytometric analysis; assay type: functional, cell-based; details: TDE = time-dependent effect; method in brief: as §3
HL-60 [21] = assay: Induction of apoptosis in human HL60 cells assessed as caspase 8 cleavage at 10 uM after 24 hrs by Western blotting preincubated for 2 hrs with 20 uM caspase 8 inhibitor Z-IETD-FMK; assay type: functional, cell-based; method in brief: as §4
HL-60 [22] = assay: Induction of apoptosis in human HL60 cells assessed as DNA ladder formation at 10 uM after 1.5 to 24 hrs using Annexin-V/PI double-staining by flow cytometric analysis; assay type: functional, cell-based; method in brief: as §3
KB [23] = assay: Cytotoxicity against vincristine-resistant human KB cells over expressing P-glycoprotein after 72 hrs by SRB assay; assay type: functional, cell-based; method in brief: as §2
HMEC [24] = assay: Selectivity ratio of IC50 for human HMEC cells to IC50 for A549 cells
HMEC [25] = assay: Selectivity ratio of IC50 for human HMEC cells to IC50 for KB cells

Sequence of DNA topoisomerase 2-alpha (Homo sapiens) (P11388 whole entry): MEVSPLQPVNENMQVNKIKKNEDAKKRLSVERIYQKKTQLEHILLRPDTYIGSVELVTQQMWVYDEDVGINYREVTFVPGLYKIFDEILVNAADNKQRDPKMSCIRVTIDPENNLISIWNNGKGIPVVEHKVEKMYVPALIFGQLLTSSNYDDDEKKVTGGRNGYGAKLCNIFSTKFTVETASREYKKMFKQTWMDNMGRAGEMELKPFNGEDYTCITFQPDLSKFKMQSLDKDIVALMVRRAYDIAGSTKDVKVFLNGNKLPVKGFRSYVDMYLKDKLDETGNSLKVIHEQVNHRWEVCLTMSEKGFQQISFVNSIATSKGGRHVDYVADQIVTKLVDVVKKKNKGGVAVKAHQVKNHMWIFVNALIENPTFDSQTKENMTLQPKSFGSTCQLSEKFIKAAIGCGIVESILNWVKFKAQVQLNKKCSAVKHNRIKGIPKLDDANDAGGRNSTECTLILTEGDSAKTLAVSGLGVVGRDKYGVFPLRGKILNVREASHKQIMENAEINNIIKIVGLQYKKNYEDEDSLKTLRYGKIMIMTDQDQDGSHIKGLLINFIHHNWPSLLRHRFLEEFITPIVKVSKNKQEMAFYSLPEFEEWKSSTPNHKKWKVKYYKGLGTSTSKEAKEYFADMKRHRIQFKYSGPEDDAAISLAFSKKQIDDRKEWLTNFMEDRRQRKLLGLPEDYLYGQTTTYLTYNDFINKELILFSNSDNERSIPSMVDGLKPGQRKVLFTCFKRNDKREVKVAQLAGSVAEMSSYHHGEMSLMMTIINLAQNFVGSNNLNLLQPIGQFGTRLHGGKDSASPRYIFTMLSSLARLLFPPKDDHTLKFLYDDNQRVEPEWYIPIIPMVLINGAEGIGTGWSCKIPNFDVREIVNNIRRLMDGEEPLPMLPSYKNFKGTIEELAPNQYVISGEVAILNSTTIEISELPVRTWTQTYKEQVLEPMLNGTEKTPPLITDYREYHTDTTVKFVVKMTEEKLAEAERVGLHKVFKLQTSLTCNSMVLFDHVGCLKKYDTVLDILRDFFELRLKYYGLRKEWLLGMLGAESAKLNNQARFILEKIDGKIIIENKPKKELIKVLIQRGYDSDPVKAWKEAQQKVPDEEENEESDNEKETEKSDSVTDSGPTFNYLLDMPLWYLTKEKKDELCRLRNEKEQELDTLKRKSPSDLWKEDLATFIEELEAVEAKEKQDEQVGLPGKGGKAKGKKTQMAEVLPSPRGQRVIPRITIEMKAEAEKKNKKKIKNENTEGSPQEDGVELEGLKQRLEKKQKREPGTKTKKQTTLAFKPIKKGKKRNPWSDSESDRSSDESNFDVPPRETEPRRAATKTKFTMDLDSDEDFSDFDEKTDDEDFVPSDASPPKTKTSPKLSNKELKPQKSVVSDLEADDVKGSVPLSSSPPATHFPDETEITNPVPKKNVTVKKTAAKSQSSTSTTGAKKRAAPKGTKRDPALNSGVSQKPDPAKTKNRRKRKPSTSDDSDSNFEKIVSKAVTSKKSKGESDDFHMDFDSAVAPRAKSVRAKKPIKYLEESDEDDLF

In the case of `COC1O[C@H](C)[C@@H](C)c2c(C)c3c(c(O)c21)[C@@H]1O[C@H](C)[C@@H](C)c2c(C)c(O)c([C@H]4O[C@H](C)[C@@H](C)c5c(C)c(O)cc(O)c54)c(c21)O3` (some centres not stated) [TRICITRINOL B], the Activity (HCT-116 [1]) is reported as “Active”, the inhibition [2] is reported as “Dose-dependent effect” and the IC50 (MCF7 [3]) is reported as 7.41 µM. For the same compound, the IC50 (A-431) was 4.83 µM, the Activity (HL-60 [4]) was 10% and the Activity (HL-60 [5]) was “inactive”. The “Ratio IC50” value (HMEC [6]) was 2, the “Ratio IC50” value (HMEC [7]) was 2 and the Activity (HCT-116 [8]) was “Active”. For the same compound, the Activity (HCT-116 [9]) was “Dose-dependent effect”, the IC50 (HL-60 [10]) was 3.2 µM and the “Ratio IC50” value (HMEC [11]) was 2. The IC50 (KB [12]) was 3.87 µM, the IC50 (MCF7 [13]) was 5.76 µM and the IC50 (HMEC [14]) was 7.89 µM. The Activity (HL-60 [15]) was “Active”, the Activity (HL-60 [16]) was “Dose-dependent effect” and the Activity (HL-60 [17]) was “Active”. For the same compound, the inhibition [18] was “Dose-dependent effect”, the Activity (HL-60 [19]) was “Dose-dependent effect” and the “Ratio IC50” value (HeLa) was 2. The Activity (HL-60 [20]) was “tde”, the Activity (HL-60 [21]) was “inactive” and the Activity (HL-60 [22]) was “Active”. The IC50 (KB [23]) was 4.6 µM, the “Ratio IC50” value (HMEC [24]) was 2 and the “Ratio IC50” value (HMEC [25]) was 2.
